Assay results published in ChEMBL document CHEMBL3745663, “Identification of a novel class of quinoline-oxadiazole hybrids as anti-tuberculosis agents” (Bioorg Med Chem Lett, 2016).
In brackets after ≈: the same amount, converted by molar mass. Where a name gives a salt, the structure may show the parent alone.

Key:
[1] = Selectivity index, ratio of CC50 for human HepG2 cells to MIC for Mycobacterium tuberculosis H37Rv; type: toxicity, cell-based; details: read-out: Selectivity Index
Summary of the method: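 Index equals HepG2 CC50 (SRB assay, 10 to 80 µg/mL) divided by the REMA MIC against M. tuberculosis H37Rv (50 to 0.1 µg/mL).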

[2] = test system: Mycobacterium tuberculosis; test: Antibacterial activity against Mycobacterium tuberculosis H37Rv after 7 days by resazurin microplate assay; type: functional; details: 168 h
[3] = Cytotoxicity against human HepG2 cells after 48 hrs by SRB assay; type: cell-based
[4] = Metabolic stability in rat liver microsomes assessed as compound remaining at 10 uM after 60 mins by HPLC analysis; type: ADME; details: read-out: Stability
Summary of the method: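 Compound was incubated with rat liver microsomes and its disappearance followed over 60 minutes. Diazepam was the internal standard. The drug-to-internal-standard ratio was calculated at each time point to gauge how much compound remained.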

[5] = test system: Mycobacterium tuberculosis; test: Antibacterial activity against Mycobacterium tuberculosis; type: functional

Row | SMILES | selectivity ratio [1] | MIC [2] | CC50 at 48 h [3] | remaining at 1 h, 10 µM [4] | MIC [5]
1 | COc1nc2ccccc2cc1/C=C/c1noc(-c2cccc(Cl)c2)n1 | > 2 | > 110 µM | > 220 µM | – | –
2 | COc1cccc(-c2nc(/C=C/c3cc4ccccc4nc3OC)no2)c1 | > 2.1 | 105 µM (≈ 37.7 µg/mL) | > 220 µM | – | –
3 | COc1nc2ccccc2cc1/C=C/c1noc(-c2ccc(C)cc2)n1 | > 5.75 | 40 µM (≈ 13.7 µg/mL) | > 230 µM | – | –
4 | COc1nc2ccccc2cc1/C=C/c1noc(-c2ccc(F)cc2)n1 | > 41 | 5.61 µM (≈ 1.95 µg/mL) | > 230 µM | – | –
5 | COCc1nc(/C=C/c2cc3ccccc3nc2OC)no1 | > 610 | 0.44 µM (≈ 0.131 µg/mL) | > 270 µM | 99% | –
6 | COc1nc2ccccc2cc1/C=C/c1noc(-c2ccccc2)n1 | > 19.5 | 12.3 µM (≈ 4.05 µg/mL) | > 240 µM | – | –
7 | COc1nc2ccccc2cc1/C=C/c1noc(/C=C/c2ccccc2)n1 | > 35.5 | 6.33 µM (≈ 2.25 µg/mL) | > 225 µM | – | –
8 | COc1nc2ccccc2cc1/C=C/c1noc(-c2ccco2)n1 | > 9.12 | 27.4 µM (≈ 8.75 µg/mL) | > 250 µM | – | –
9 | COc1nc2ccccc2cc1/C=C/c1noc(-c2cccnc2)n1 | > 1.6 | > 150 µM | > 240 µM | – | –
10 | COc1ccc(-c2nc(/C=C/c3cc4ccccc4nc3OC)no2)cc1 | > 1.57 | > 140 µM | > 220 µM | – | –
11 | COc1nc2ccccc2cc1/C=C/c1noc(Cc2ccccc2)n1 | > 520 | 0.44 µM (≈ 0.151 µg/mL) | > 230 µM | – | –
12 | COc1nc2ccc(Br)cc2cc1[C@@H](c1ccccc1)[C@@](O)(CCN(C)C)c1cccc2ccccc12 [BEDAQUILINE] | – | – | – | – | 0.1 µM (≈ 0.0556 µg/mL)
13 | COc1nc2ccccc2cc1/C=C/c1noc(COc2ccccc2)n1 | > 330 | 0.67 µM (≈ 0.241 µg/mL) | > 220 µM | – | –
14 | COc1nc2ccccc2cc1/C=C/c1noc(-c2ccc(Br)cc2)n1 | > 21.2 | 9.19 µM (≈ 3.75 µg/mL) | > 195 µM | – | –
15 | COc1nc2ccccc2cc1/C=C/c1noc(-c2ccccc2C)n1 | > 3.16 | 72.8 µM (≈ 25 µg/mL) | > 230 µM | – | –
16 | COc1nc2ccccc2cc1/C=C/c1noc(-c2ccccc2Br)n1 | > 11.6 | 16.8 µM (≈ 6.86 µg/mL) | > 195 µM | – | –
17 | COc1ccccc1-c1nc(/C=C/c2cc3ccccc3nc2OC)no1 | > 31.6 | 6.96 µM (≈ 2.5 µg/mL) | > 220 µM | – | –
18 | COc1nc2ccccc2cc1/C=C/c1noc(-c2cccc(C)c2)n1 | > 2.09 | 110 µM (≈ 37.8 µg/mL) | > 230 µM | – | –
19 | NNC(=O)c1ccncc1 [ISONIAZID] | – | 0.73 µM (≈ 0.1 µg/mL) | – | – | –
20 | COc1cccc2c1C(=O)c1c(O)c3c(c(O)c1C2=O)C[C@@](O)(C(=O)CO)C[C@@H]3O[C@H]1C[C@H](N)[C@H](O)[C@H](C)O1 [DOXORUBICIN HYDROCHLORIDE] | – | – | 127 µM | – | –
21 | COc1nc2ccccc2cc1/C=C/c1noc(C)n1 | > 285 | 1.05 µM (≈ 0.281 µg/mL) | > 300 µM | – | –
22 | COc1ccc(Cc2nc(/C=C/c3cc4ccccc4nc3OC)no2)cc1 | > 535 | 0.4 µM (≈ 0.149 µg/mL) | > 215 µM | – | –
